Data: ChEMBL document CHEMBL3763097, “Synthesis and biological evaluation of 5,10-dihydro-11H-dibenzo[b,e][1,4]diazepin-11-one structural derivatives as anti-cancer and apoptosis inducing agents” (Eur J Med Chem, 2016)
pIC50: −log10 of the molar value.

How the values were obtained:
[1] = Cytotoxicity against human PC3 cells assessed as growth inhibition after 72 hrs by MTT assay; assay type: functional, cell-based; conditions: PC-3, 72 h
Summary of the method: (§1)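 Cells in RPMI 1640 (PC-3, A549, MDA-MB-231) or DMEM (U87MG, MCF-7) with 10% FBS, passages 4-10, were seeded at 3000-5000 per well and left 24 h. Compounds in DMSO/medium were added for 72 h; DMSO served as control. MTT (5 mg/mL) was added for 4 h and formazan dissolved in DMSO. Absorbance was read at 570 nm minus 630 nm. % inhibition was taken versus DMSO, with IC50 by probit; mean ± SD of three experiments in triplicate.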

A549 = experiment: Cytotoxicity against human A549 cells assessed as growth inhibition after 72 hrs by MTT assay; assay type: functional, cell-based; conditions: A549, 72 h; summary of the method: as §1
[2] = Cytotoxicity against human U87MG cells assessed as growth inhibition after 72 hrs by MTT assay; assay type: functional, cell-based, U-87MG ATCC; conditions: U-87 MG; summary of the method: as §1
MCF7 = experiment: Cytotoxicity against human MCF7 cells assessed as growth inhibition after 72 hrs by MTT assay; assay type: functional, cell-based; conditions: MCF7, 72 h; summary of the method: as §1
MDA-MB-231 = experiment: Cytotoxicity against human MDA-MB-231 cells assessed as growth inhibition after 72 hrs by MTT assay; assay type: functional, cell-based; conditions: MDA-MB-231, 72 h; summary of the method: as §1

Row | Structure (SMILES) | pIC50 [1] | pIC50 (A549) | pIC50 [2] | pIC50 (MCF7) | pIC50 (MDA-MB-231)
1 | O=C1c2ccccc2Nc2ccccc2N1Cc1cn(Cc2cccc(F)c2)nn1 | 5.14 | 5.08 | 5.69 | 5.39 | 5.45
2 | O=C1c2ccccc2Nc2ccccc2N1Cc1cn(Cc2ccccc2F)nn1 | 5.06 | 4.95 | 4.32 | 5.28 | < 4.30
3 | COc1cc(Cn2cc(CN3C(=O)c4ccccc4Nc4ccccc43)nn2)cc(OC)c1OC | < 4.30 | 5.06 | 5.75 | 4.99 | 6.37
4 | C#CCN1C(=O)c2ccccc2Nc2ccccc21 | 6.01 | 4.72 | 4.65 | 5.12 | 4.78
5 | O=C1c2ccccc2Nc2ccccc2N1Cc1cn(Cc2ccc([N+](=O)[O-])cc2)nn1 | < 4.30 | 4.32 | 4.48 | 6.03 | 4.37
6 | COc1ccc(OC)c(Cn2cc(CN3C(=O)c4ccccc4Nc4ccccc43)nn2)c1 | < 4.30 | 4.88 | 4.51 | 5.13 | 5.46
7 | O=C1c2ccccc2Nc2ccccc2N1Cc1cn(Cc2ccc(OC(F)(F)F)cc2)nn1 | < 4.30 | < 4.30 | < 4.30 | 4.53 | < 4.30
8 | O=c1[nH]cc(F)c(=O)[nH]1 [FLUOROURACIL] | 5.84 | 5.46 | 5.44 | – | –
9 | O=C1c2ccccc2Nc2ccccc2N1Cc1cn(Cc2cccc([N+](=O)[O-])c2)nn1 | 6.33 | < 4.30 | 4.40 | 6.19 | 5.82
10 | O=C1c2ccccc2Nc2ccccc2N1Cc1cn(Cc2ccc(Cl)cc2)nn1 | 5.95 | 5.30 | 4.61 | 4.41 | 5.64
11 | O=C1c2ccccc2Nc2ccccc2N1Cc1cn(Cc2ccc(F)cc2)nn1 | 4.76 | 4.57 | 4.42 | < 4.30 | 5.39
12 | O=C1c2ccccc2Nc2ccccc2N1Cc1cn(Cc2cccc3c2OCO3)nn1 | 4.97 | 4.97 | 4.87 | 4.75 | 4.99
13 | O=C1Nc2ccccc2Nc2ccccc21 | 4.38 | 4.43 | 5.05 | < 4.30 | < 4.30
